A selection: hits, their analogues and other compounds. The true share with any hit is near 1.8%.
CHRM5 agonist: CHRM5 agonism in calcium assay | P08912 | CHO-K1 hM5 cells, Fluo-8 calcium fluorescence; 0% DMSO wells, 100% maximal acetylcholine response | activation, % at 3 µM | 360,000 tested, 0.19% active;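 active = activation above the run's mean over test compounds plus 3 SD, cut at about 23% in these data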;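 note: signal is peak over basal fluorescence ratio across the kinetic read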
M5 antag: CHRM5 antagonism in calcium assay | P08912 | 360,000 tested, 0.59% active | inhibition, % at 3 µM | CHO-hM5 cells, Fluo-8 calcium fluorescence, ACh EC80;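 active = inhibition above a per-plate cutoff, the mean of that plate's test compounds plus 3 SD, cut at about 27% in these data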;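 note: 0% = acetylcholine EC80 with DMSO and 100% = DMSO without agonist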
CHRM4 agonist: agonists of human muscarinic M4 receptor (CHRM4); P08173; CHO-K1 hM4/Gqi5, Fluo-8 calcium fluorescence; vehicle 0%, full acetylcholine response 100%; activation, % at 3 µM; 360,000 tested, 0.14% active; AID 624127;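 active = activation above the run mean over all test wells plus 3 SD, cut at about 32% in these data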;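 note: peak over basal fluorescence ratio per well then scaled between controls; 0% = DMSO wells and 100% = acetylcholine at EC100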
Target sequence (P08173 whole entry, looked up): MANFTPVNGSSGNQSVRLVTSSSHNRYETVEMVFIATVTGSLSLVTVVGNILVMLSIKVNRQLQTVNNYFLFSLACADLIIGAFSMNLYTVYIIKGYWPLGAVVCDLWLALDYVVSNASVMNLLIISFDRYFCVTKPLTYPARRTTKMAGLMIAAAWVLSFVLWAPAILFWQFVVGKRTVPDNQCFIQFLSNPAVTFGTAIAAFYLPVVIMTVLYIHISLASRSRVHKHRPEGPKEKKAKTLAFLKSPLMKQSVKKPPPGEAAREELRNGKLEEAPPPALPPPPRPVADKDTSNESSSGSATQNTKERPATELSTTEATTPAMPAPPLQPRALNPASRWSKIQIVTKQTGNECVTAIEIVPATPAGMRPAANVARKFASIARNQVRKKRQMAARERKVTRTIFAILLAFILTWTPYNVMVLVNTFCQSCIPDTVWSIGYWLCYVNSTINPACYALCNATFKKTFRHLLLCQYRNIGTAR
M4 PAM: CHRM4 positive allosteric modulation; CHO-K1 hM4/Gqi5, Fluo-8 calcium fluorescence, ACh EC20; 0% = ACh EC20, 100% = maximal ACh; activation, % at 3 µM; 360,000 tested, 0.4% active; AID 624126;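 active = activation above its plate's cutoff, the mean activation of sample wells plus 3 SD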
M4 antag: antagonists of human muscarinic M4 receptor (CHRM4) | P08173 | CHO-hM4 cells, ACh EC80, Fluo-8 calcium fluorescence | inhibition, % at 3 µM | 360,000 tested, 0.73% active | AID 624125;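 active = inhibition above its plate's cutoff, the mean inhibition of sample wells plus 3 SD, cut at about 27% in these data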;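 note: 0% = acetylcholine EC80 with DMSO and 100% = DMSO without agonist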
M5 PAM: CHRM5 positive allosteric modulation | P08912 | CHO-K1 hM5, Fluo-8 calcium, ACh EC20 PAM; 0% = ACh EC20, 100% = ACh EC100 | activation, % at 3 µM | 360,000 tested, 0.3% active;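 active = activation above the run cutoff, the mean activation of all test compounds plus 3 SD, cut at about 18% in these data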
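System: CHO-K1 cell line with stable human muscarinic M5 receptor expression | Also added: EC20 acetylcholine as agonist stimulus | Compound: One concentration, 3 µM final (nominal) | Timing: Fluo-8 loading 80 min at 37 °C plus 30 min room temperature | Measured by: Fluo-8 calcium dye fluorescence, kinetic read | Read-out basis: % activation, ACh-normalized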
Numbers without * were called inactive; ! = not active in a repeat.

SMILES | CHRM5 agonist | M5 antag | CHRM4 agonist | M4 PAM | M4 antag | M5 PAM
COc1cccc(NC(=O)CN(C)CC(=O)NCc2ccco2)c1 | -1 | 7 | 1 | 4 | 3 | -4
Cc1cc(F)ccc1C(O)c1ncc(-c2ccccc2C(F)(F)F)[nH]1 (stereo unspecified) | 0 | 4 | 2 | -2 | 0 | 2
O=C(CN1C(=O)NC2(CCCCC2)C1=O)Nc1cccc2ncccc12 | 1 | 8 | 0 | 24* | -25 | -8
FC(F)(F)c1cccc(N2CCN(C(=S)NCC3CCCO3)CC2)c1 (stereo unspecified) | -1 | 27* | 10 | -8 | -2 | -16
COC(=O)C1=C(C)NC(C)=C(C(=O)OC)C1c1ccc(NC(C)=O)cc1 | 44* | 14 | 2 | 10 | 2 | -16
CCc1nc2c(OCc3ccc(Cl)cc3)cccn2c1N(C)C(=O)c1ccc2c(c1)OCO2 | -3 | 6 | 1 | 2 | -12 | -5
C=CCOc1ccc(/C=C2\SC(=S)N(NS(=O)(=O)c3ccccc3)C2=O)cc1 | -3 | -2 | -1 | 1 | 7 | 2
Cc1ccc([N+](=O)[O-])cc1CN1CCN(c2ncc(Cc3ccccc3)cn2)CC1 | -3 | 18 | 3 | -5 | 3 | -15
CCOC(=O)/C(=C/c1c2ccccc2cc2ccccc12)NC(=O)c1ccccc1 | -5 | -5 | -1 | -10 | -2 | -9
CCOC1=C2CN(S(=O)(=O)c3ccc(C)cc3)C(c3cccc(Cl)c3)CC2NC(c2ccccc2)C1 (stereo unspecified) | 3 | -5 | 5 | -4 | -7 | 3
CCCCNc1ccc2c3c(cccc13)C(=O)N(CCCC)C2=O | 591* | 97* | 267* | -39 | 81* | -21
O=C(NCc1ccccc1)c1ccc(CS(=O)Cc2cccc(Cl)c2)o1 (stereo unspecified) | -1 | 0 | 3 | 11 | -11 | -4
CC(C)(C)C(=O)Nc1nc2c(c(=O)[nH]1)CCCC2 | -1 | 5 | 2 | 21* | -2 | -1
O=C1C=CC(=O)N1CCNc1ncc(C(F)(F)F)cc1Cl | -2 | -7 | 5 | -8 | 28* | 5
CC12CCC3c4ccc(O)c([N+](=O)[O-])c4CCC3C1CCC2=O (stereo unspecified) | 2 | 8 | 3 | 3 | -4 | -2
O=[N+]([O-])c1cccc(/C=N/Nc2nc(NCc3ccccc3)nc(N3CCOCC3)n2)c1O | 11 | 14 | 46* | -11 | -1 | -3
CCCOc1ccc2c(c1)C(=NN=C(N)N)c1cc(OCCC)ccc1-2 | 2 | 11 | 4 | 28* | -7 | 2
COc1cccc(CNC(=O)CN2C(=O)c3ccccc3S2(=O)=O)c1 | -2 | 1 | 1 | 25* | -17 | -6
O=C(NC1CCCC1)C(c1ccccn1)N(Cc1ccccc1F)C(=O)c1csnn1 (stereo unspecified) | 0 | -1 | -1 | 3 | 5 | 3
O=C(CSc1nc2ccccc2c(=O)n1-c1ccc(F)cc1)Nc1cc(S(=O)(=O)N2CCOCC2)ccc1Cl | 2 | 5 | 4 | -38 | 30* | -9
O=C1NC(=Nc2ccccc2)S/C1=C\c1cccnc1 | 1 | 22 | 2 | -1 | -4 | -7
CCOC(=O)/C(CCC[N+](C)(CC)CC)=N\O | -8 | 60* | 1 | -16 | 26 | -18
CCCCS(=O)(=O)NC(=O)C1(C)CCN1C(=O)C/C=C/c1ccccc1 (stereo unspecified) | -1 | -3 | 1 | 15 | -20 | 3
CC(NC(=O)COC(=O)CCC(=O)c1ccc(F)cc1)c1ccccc1 (stereo unspecified) | -1 | 8 | 2 | 21 | -4 | 7
